In ChEMBL document CHEMBL3286295, “Discovery of HDAC inhibitors with potent activity against multiple malaria parasite life cycle stages” (Eur J Med Chem, 2014):
Calls of active or inactive are those of the source. No cut-off for these calls is given here.

Tests used:
Plasmodium berghei [1] = test: Antimalarial activity against exo-erythrocytic form of Plasmodium berghei infected in human HepG2 cells after 48 hrs; format: functional, organism-based; details: HepG2, 48 h
How it was run: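 HepG2-A16-CD81EGFP cells seeded 20–26 h before infection and given compound 18 h before infection (0.5% final DMSO). Infected with 1×10^3 luciferase-expressing P. berghei sporozoites per well, spun 3 min at 330xg, 37°C, then incubated 48 h at 37°C in 5% CO2. Read by luminescence. IC50 by four-parameter variable-slope nonlinear regression.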

[2] = Selectivity index, ratio of IC50 for human HepG2 cells to IC50 for exo-erythrocytic form of Plasmodium berghei
Plasmodium falciparum [3] = test: Antimalarial activity against late stage gametocyte stage of Plasmodium falciparum NF54 after 72 hrs; format: functional, organism-based; details: NF54, 72 h
How it was run: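 Stage IV gametocytes of NF54-pfs16-GFP, magnetically isolated day 8 post induction, 33,000 per well. Incubated 72 h with compound under 5% CO2/5% O2/80% N2, then overnight with Mitotracker Red CM-H2XRos (0.07 ug/ml). IC50 by sigmoidal variable-slope fit, mean ±SD, two experiments in duplicate.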

[4] = Selectivity index, ratio of IC50 for human HepG2 cells to IC50 for asexual blood stage of Plasmodium falciparum 3D7
HepG2 = test: Cytotoxicity against human HepG2 cells after 48 hrs; format: ADME, cell-based; details: HepG2, 48 h
Plasmodium falciparum [5] = test: Antimalarial activity against asexual blood stage of Plasmodium falciparum 3D7 infected in human serum assessed as [3H]hypoxanthine incorporation incubated for 48 hrs prior to 3H]hypoxanthine addition measured after 24 hrs by liquid scintillation counting analysis; format: functional, organism-based; details: 3D7, Serum
How it was run: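 Synchronous ring-stage parasites (0.25% parasitaemia, 2.5% haematocrit) in RPMI 1640 with 10% heat-inactivated human serum, exposed to serially diluted compound for 48 h at 37°C. [3H]-hypoxanthine (0.5 μCi/well) then added for a further 24 h and counted by liquid scintillation. Inhibition is relative to 0.5% DMSO controls. IC50 by log-linear interpolation, mean (±SD) of three independent experiments, each in triplicate wells.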

Plasmodium falciparum [6] = test: Antimalarial activity against Plasmodium falciparum infected in human erythrocytes after 72 hrs; format: functional, organism-based
[7] = Cytotoxicity against human mammalian cells after 72 to 96 hrs by MTT assay; format: cell-based
Plasmodium berghei [8] = test: microbe, parasite or virus in culture; format: functional, organism-based; details: HepG2
[9] = Selectivity index, ratio of IC50 for human mammalian cells to IC50 for Plasmodium falciparum; format: toxicity; details: mammalian cells (cell line not named), read-out: Ratio IC50
How it was run: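 Ratio of HepG2 IC50 to P. falciparum 3D7 IC50. HepG2 toxicity assay: uninfected HepG2-A16-CD81EGFP cells treated as in the liver-stage assay, with medium instead of sporozoites, for 48 h. ATP measured by luminescence vs DMSO-treated cells. IC50 by four-parameter regression.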

RAW = test: Cytotoxicity against mouse RAW cells by MTT assay; format: cell-based
[10] = Selectivity index, ratio of IC50 for mouse RAW cells to IC50 for Plasmodium falciparum; format: toxicity, cell-based; details: read-out: Ratio IC50
Plasmodium falciparum [11] = test: Inhibition of histone deacetylase in Plasmodium falciparum nuclear lysates at 1 uM by fluorescence assay
How it was run: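 Nuclear protein lysates prepared from trophozoite-stage P. falciparum with a nuclear extraction kit, tested at 1 μM compound in a fluorometric HDAC assay kit. Percent inhibition vs controls, mean (±SD) of two independent assays, each in duplicate.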

[12] = tested on: Plasmodium falciparum 3D7; test: Inhibition of HDAC in Plasmodium falciparum 3D7 trophozoites assessed as histone H4 hyperacetylation level at 500 nM after 3 hrs by Western blotting analysis relative to control
How it was run: (§1)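 Synchronous trophozoite-stage 3D7 parasites incubated 3 h with 500 nM compound or 0.05% DMSO vehicle. Vehicle samples taken at 0 and 3 h. Saponin lysis and PBS washing, then 15% SDS-PAGE and immunoblotting. Anti-RAP2 monoclonal used as loading control; infrared fluorescent secondary detection.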

[13] = tested on: Plasmodium falciparum 3D7; test: Inhibition of HDAC in Plasmodium falciparum 3D7 trophozoites assessed as histone H3 hyperacetylation level at 500 nM after 3 hrs by Western blotting analysis relative to control; how it was run: as §1
Plasmodium falciparum [14] = test: Inhibition of Plasmodium falciparum recombinant histone deacetylase1 using HDAC substrate 3 as substrate at 1 uM by fluorescence assay
How it was run: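 Recombinant PfHDAC1 tested at 1 μM compound in a fluorometric HDAC assay kit with Fluorogenic HDAC substrate 3. Percent inhibition vs controls, mean (±SD) of two independent assays, each in duplicate.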

[15] = Cytotoxicity against erythrocytes (unknown origin); format: cell-based; details: Erythrocyte
[16] = Selectivity index, ratio of IC50 for human HepG2 cells to IC50 for late stage gametocyte stage of Plasmodium falciparum NF54; format: toxicity, cell-based; details: read-out: Ratio IC50

IC50 (Plasmodium berghei [1])	IC50 (Plasmodium falciparum [3])	IC50 (Plasmodium falciparum [5])	inhibition (Plasmodium falciparum [11])	inhibition [12]	inhibition [13]	inhibition (Plasmodium falciparum [14])	Compound	selectivity ratio [2]	selectivity ratio [4]	IC50 (HepG2)	also measured
1250 nM	> 120000 nM	730 nM					O=C(CCCCCONC(=O)c1ccccc1F)NO	7	12	9100 nM	
1370 nM		230 nM					CCOc1ccc(C(=O)NOCCCCCC(=O)NO)cc1	6	33	7680 nM	
1900 nM		260 nM					O=C(CCCCCONC(=O)c1ccc(C(F)(F)F)cc1)NO	7	50	13000 nM	
							CCCCc1nc2cc(/C=C/C(=O)NO)ccc2n1CCN(CC)CC [PRACINOSTAT]				IC50 (Plasmodium falciparum [6]): 80 nM; IC50 [7]: > 800 nM; IC50 (Plasmodium berghei [8]): 150 nM; selectivity ratio [9]: > 4
450 nM		240 nM					CCCOc1cccc(C(=O)NOCCCCCC(=O)NO)c1	16	29	7040 nM	
							Nc1cccc(-c2csc(NC(=O)CCCCCCC(=O)NO)n2)c1				IC50 (RAW): 600 nM; selectivity ratio [10]: 333
1360 nM		150 nM	9.3%	Active	Active	62.4%	CC(C)Oc1ccc(C(=O)NOCCCCCC(=O)NO)cc1	7	65	9760 nM	
			78.1%	Active	Active	93.3%	CC(/C=C/C(=O)NO)=C\[C@@H](C)C(=O)c1ccc(N(C)C)cc1 [TRICHOSTATIN]				IC50 [15]: 200 nM
5290 nM		210 nM					CCCOc1ccc(C(=O)NOCCCCCC(=O)NO)cc1	3	80	16900 nM	
1130 nM	1000 nM	620 nM					O=C(CCCCCONC(=O)c1ccco1)NO	7	13	8030 nM	
1830 nM	500 nM	160 nM	89.3%	Active	Active	64.2%	O=C(CCCCCONC(=O)c1ccc(-c2ccccc2)cc1)NO	6	64	10200 nM	selectivity ratio [16]: 20
2310 nM	2000 nM	580 nM					O=C(CCCCCONC(=O)c1ccc(F)cc1)NO	4	18	10300 nM	
1870 nM	> 120000 nM	90 nM	48.3%	Active	Active	68.6%	CC(C)(C)c1ccc(C(=O)NOCCCCCC(=O)NO)cc1	7	139	12500 nM	
5140 nM		210 nM					CCCCCOc1ccc(C(=O)NOCCCCCC(=O)NO)cc1	> 10	> 238	> 50000 nM	
310 nM	250 nM	120 nM	93.3%	Active	Active	82.6%	Cc1ccc(C(=O)NOCCCCCC(=O)NO)cc1C	10	27	3240 nM	selectivity ratio [16]: 13
	2700 nM						COc1ccc2nc3cc(Cl)ccc3c(Nc3cc(CN4CCCC4)c(O)c(CN4CCCC4)c3)c2n1 [PYRONARIDINE]				
2140 nM		170 nM	50.3%	Active	Active	72.1%	CCCCOc1ccc(C(=O)NOCCCCCC(=O)NO)cc1	> 23	> 294	> 50000 nM	
660 nM	430 nM	190 nM	73.9%	Active	Active	75.5%	Cc1cccc(C(=O)NOCCCCCC(=O)NO)c1	7	25	4690 nM	selectivity ratio [16]: 11
							O=C(CCCCCCC(=O)Nc1ccccc1)NO [VORINOSTAT]				IC50 [15]: > 2200 nM
1140 nM		220 nM					Cc1ccc(C(=O)NOCCCCCC(=O)NO)cc1	11	55	12100 nM	
2540 nM		1120 nM					Cc1ccccc1C(=O)NOCCCCCC(=O)NO	5	11	12700 nM	
480 nM		240 nM					CCCOc1ccccc1C(=O)NOCCCCCC(=O)NO	17	34	8120 nM	
7910 nM		350 nM					CCCCCCOc1ccc(C(=O)NOCCCCCC(=O)NO)cc1	> 6	> 143	> 50000 nM	
							O=C(/C=C/c1ccccc1)N[C@@H](CCCCCC(=O)NO)C(=O)Nc1cccc2cccnc12				IC50 [15]: 1240 nM
1790 nM	5300 nM	260 nM					CCCCc1ccc(C(=O)NOCCCCCC(=O)NO)cc1	6	41	10800 nM	

Compound	IC50 (Plasmodium berghei [1])	IC50 (Plasmodium falciparum [3])	IC50 (Plasmodium falciparum [5])	inhibition (Plasmodium falciparum [11])	inhibition [12]	inhibition [13]	inhibition (Plasmodium falciparum [14])	selectivity ratio [2]	selectivity ratio [4]	IC50 (HepG2)	also measured
O=C1C(O)=C([C@H]2CC[C@H](c3ccc(Cl)cc3)CC2)C(=O)c2ccccc21 [ATOVAQUONE]	0.16 nM							> 64100			
CC(C)c1ccc(C(=O)NOCCCCCC(=O)NO)cc1	1340 nM		120 nM	72.9%	Active	Active	67.2%	7	73	8760 nM	
CCN(CC)CCCC(C)Nc1ccnc2cc(Cl)ccc12 (stereo not drawn) [CHLOROQUINE]	> 10000 nM									> 10000 nM	
Cc1cc(C)cc(C(=O)NOCCCCCC(=O)NO)c1	160 nM	330 nM	100 nM	58.6%	Active	Active	73.8%	8	13	1260 nM	selectivity ratio [16]: 4
